# Test results taken from ChEMBL document CHEMBL1154215, “Constituents of the leaves of Magnolia ovata” (2009).
# Calls of active or inactive are those of the source. The rule behind the calls is not given here.
# What was measured:
# Format in all cases: functional
# Escherichia coli = experiment: Antimicrobial activity against Escherichia coli ATCC 10799 by broth microdilution method
# How it was run: (§1)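 Broth microdilution in 96-well plates; compounds tested from 10 to 1000 μg/mL. MIC is the lowest concentration giving complete inhibition of the strain. Positive controls were bacitracine (0.2 UI mL⁻¹) and ketoconazole (100.0 μg mL⁻¹). Negative control was DMSO–sterile water (5:95, v/v). Run in duplicate per microorganism and repeated three times.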
# Candida tropicalis = experiment: Antimicrobial activity against Candida tropicalis ATCC 157 by broth microdilution method; how it was run: as §1
# Nakaseomyces glabratus = experiment: Antimicrobial activity against Candida glabrata ATCC 30070 by broth microdilution method; how it was run: as §1
# Candida dubliniensis = experiment: Antimicrobial activity against Candida dubliniensis ATCC 778157 by broth microdilution method; how it was run: as §1
# [1] = test system: Radical scavenging activity; experiment: Antioxidant activity assessed as DPPH radical scavenging activity
# How it was run: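 DPPH (250 μM in MeOH) added to methanolic compound solutions, seven serial […] dilutions giving a final range of 100 to 1.6 μg mL⁻¹. Quercetin and Trolox served as positive controls. Triplicate assays. SC₅₀ is the concentration (μg mL⁻¹) scavenging 50% of DPPH radicals, reported as mean (%RSD).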
# Staphylococcus aureus = experiment: Antimicrobial activity against Staphylococcus aureus ATCC 14458 by broth microdilution method; how it was run: as §1
# [2] = test system: Staphylococcus epidermidis; experiment: Antimicrobial activity against Staphylococcus epidermidis ATCC 12228 by broth microdilution method; how it was run: as §1
# Pseudomonas aeruginosa = experiment: Antimicrobial activity against Pseudomonas aeruginosa ATCC 15442 by broth microdilution method; how it was run: as §1
Structure (SMILES),MIC (Escherichia coli) [µg/mL],MIC (Candida tropicalis) [µg/mL],MIC (Nakaseomyces glabratus) [µg/mL],MIC (Candida dubliniensis) [µg/mL],Activity [1],MIC (Staphylococcus aureus) [µg/mL],MIC [2] [µg/mL],MIC (Pseudomonas aeruginosa) [µg/mL],SC50 [1] [µg/mL]
C[C@H]([C@H](C)Cc1ccc2c(c1)OCO2)[C@H](O)c1ccc2c(c1)OCO2 (relative stereo) [MAGNOVATIN A],> 100,> 100,> 100,> 100,inactive,> 100,> 100,> 100,
Cc1c(C)c2c(c(C)c1O)CCC(C)(C(=O)O)O2 (stereo unspecified),,,,,,,,,2.2
O=c1c(O)c(-c2ccc(O)c(O)c2)oc2cc(O)cc(O)c12,,,,,,,,,13
C/C=C/c1cc(OC)c2c(c1)[C@@H](C)[C@H](c1ccc(OC)c(OC)c1)O2 [ACUMINATIN],> 100,> 100,> 100,> 100,inactive,> 100,> 100,> 100,
C/C=C/c1cc(OC)c2c(c1)[C@@H](C)[C@H](c1ccc(O)c(OC)c1)O2 [LICARINE A],> 100,> 100,> 100,> 100,,> 100,> 100,> 100,56.1
